# Measured values published in ChEMBL document CHEMBL1142628, “Antineoplastic agents 430. Isolation and structure of cribrostatins 3, 4, and 5 from the republic of maldives cribrochalina species” (2000).
# Active and inactive are the calls of the source. No cut-off for these calls is given here.
# What was measured:
# Candida albicans = experiment: Antifungal activity against Candida albicans ATCC 90028 at 100 ug/disk by disk diffusion method; format: functional, organism-based
# Cryptococcus neoformans = experiment: Antifungal activity against Cryptococcus neoformans ATCC 90112 at 100 ug/disk by disk diffusion method; format: functional, organism-based
# Micrococcus luteus [1] = experiment: Antibacterial activity against Micrococcus luteus Presque Isle 456 at 100 ug/disk by disk diffusion method; format: functional, organism-based
# Staphylococcus aureus = experiment: Antibacterial activity against Staphylococcus aureus ATCC 29213 at 100 ug/disk by disk diffusion method; format: functional, organism-based
# Enterococcus faecalis = experiment: Antibacterial activity against Enterococcus faecalis ATCC 29212 at 100 ug/disk by disk diffusion method; format: functional, organism-based
# Bacillus subtilis [2] = experiment: Antibacterial activity against Bacillus subtilis Presque Isle 620 at 100 ug/disk by disk diffusion method; format: functional, organism-based
# Streptococcus pneumoniae [3] = experiment: Antibacterial activity against Streptococcus pneumoniae ATCC 6303 at 100 ug/disk by disk diffusion method; format: functional, organism-based
# [4] = tested on: Stenotrophomonas maltophilia; experiment: Antibacterial activity against Stenotrophomonas maltophilia ATCC 13637 at 100 ug/disk by disk diffusion method; format: functional, organism-based
# Escherichia coli = experiment: Antibacterial activity against Escherichia coli ATCC 25922 at 100 ug/disk by disk diffusion method; format: functional, organism-based
# Enterobacter cloacae = experiment: Antibacterial activity against Enterobacter cloacae ATCC 13047 at 100 ug/disk by disk diffusion method; format: functional, organism-based
# Neisseria gonorrhoeae [5] = experiment: Antibacterial activity against Neisseria gonorrhoeae ATCC 49226 by disk diffusion method; format: functional
# BXPC-3 = experiment: Growth inhibition of human BXPC3 cells; format: functional
# OVCAR-3 = experiment: Growth inhibition of human OVCAR-3 cells; format: functional
# Method in brief: (§1)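 NCI 60-cell-line screen run by the standard NCI protocol. Each test agent ran in quadruplicate, with a top concentration of 10^-5 M and five log-spaced dilutions. GI50 values were averaged and reported as negative log GI50.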
# SF-295 [6] = experiment: (§2) Growth inhibition of human SF295 cells; format: functional
# Method in brief: (§3)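 NCI human tumor cell line panel screen run to the standard NCI protocol. Each compound tested in quadruplicate with a top concentration of 10^-5 M and five log-spaced dilutions. GI50 values were averaged across replicates and reported as negative log GI50.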
# NCI-H460 [7] = experiment: (§4) Growth inhibition of human NCI-H460 cells; format: functional; method in brief: as §1
# KM-20L2 = experiment: Growth inhibition of human KM20L2 cells; format: functional
# DU-145 = experiment: Growth inhibition of human DU145 cells; format: functional; method in brief: as §1
# P388 = experiment: Growth inhibition of mouse P388 cells; format: functional
# Micrococcus luteus [8] = experiment: Antibacterial activity against Micrococcus luteus Presque Isle 456 by disk diffusion method; format: functional
# SK-N-SH = experiment: Growth inhibition of human SK-N-SH cells; format: functional
# SW-1736 = experiment: Growth inhibition of human SW1736 cells; format: functional
# FaDu = experiment: Growth inhibition of human FaDu cells; format: functional
# Bacillus subtilis [9] = experiment: Antibacterial activity against Bacillus subtilis Presque Isle 620 by disk diffusion method; format: functional
# Streptococcus pneumoniae [10] = experiment: Antibacterial activity against Streptococcus pneumoniae ATCC 6303 by disk diffusion method; format: functional
# Streptococcus pneumoniae [11] = experiment: Antibacterial activity against penicillin-resistant Streptococcus pneumoniae isolate by disk diffusion method; format: functional
# Streptococcus pneumoniae [12] = experiment: Antibacterial activity against invasive Streptococcus pneumoniae isolate at 100 ug/disk by disk diffusion method; format: functional, organism-based
# [13] = tested on: Streptococcus sp. 'group A'; experiment: Antibacterial activity against group A Streptococcus isolate by disk diffusion method; format: functional
# Neisseria gonorrhoeae [14] = experiment: Antibacterial activity against penicillin-resistant Neisseria gonorrhoeae isolate by disk diffusion method; format: functional
# CCRF-CEM = experiment: Growth inhibition of human CCRF-CEM cells; format: functional; method in brief: as §1
# [15] = Growth inhibition of human HL60(TB) cells; format: functional, HL-60(TB); settings: HL-60
# Method in brief: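 NCI human tumour cell-line panel screen run by the standard NCI protocol. Each compound was tested in quadruplicate, with an upper concentration limit of 10^-5 M and five log-spaced dilutions. GI50 values were averaged and reported as negative log GI50.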
# K562 = experiment: Growth inhibition of human K562 cells; format: functional; method in brief: as §1
# MOLT-4 = experiment: Growth inhibition of human MOLT4 cells; format: functional; method in brief: as §1
# RPMI-8226 = experiment: Growth inhibition of human RPMI8226 cells; format: functional; method in brief: as §1
# SR = experiment: Growth inhibition of human SR cells; format: functional; method in brief: as §3
# A549 = experiment: Growth inhibition of human A549/ATCC cells; format: functional; method in brief: as §1
# HOP-62 = experiment: Growth inhibition of human HOP62 cells; format: functional; method in brief: as §1
# HOP-92 = experiment: Growth inhibition of human HOP92 cells; format: functional; method in brief: as §1
# NCI-H226 = experiment: Growth inhibition of human NCI-H226 cells; format: functional; method in brief: as §1
# NCI-H460 [16] = experiment: as §4; format: functional; method in brief: as §1; remark: listed apart in the source
# NCI-H522 = experiment: Growth inhibition of human NCI-H522 cells; format: functional; method in brief: as §1
# COLO 205 = experiment: Growth inhibition of human COLO205 cells; format: functional; method in brief: as §1
# KM12 = experiment: Growth inhibition of human KM12 cells; format: functional; method in brief: as §1
# SW-620 = experiment: Growth inhibition of human SW620 cells; format: functional; method in brief: as §3
# SNB-75 = experiment: Growth inhibition of human SNB75 cells; format: functional; method in brief: as §3
# U-251 = experiment: Growth inhibition of human U251 cells; format: functional; method in brief: as §3
# LOX IMVI = experiment: Growth inhibition of human LOX IMVI cells; format: functional; method in brief: as §1
# Malme-3M = experiment: Growth inhibition of human MALME-3M cells; format: functional; method in brief: as §1
# SK-MEL-5 = experiment: Growth inhibition of human SK-MEL-5 cells; format: functional; method in brief: as §3
# UACC-62 = experiment: Growth inhibition of human UACC62 cells; format: functional; method in brief: as §3
# IGROV-1 = experiment: Growth inhibition of human IGROV1 cells; format: functional; method in brief: as §1
# OVCAR-4 = experiment: Growth inhibition of human OVCAR4 cells; format: functional; method in brief: as §1
# OVCAR-8 = experiment: Growth inhibition of human OVCAR8 cells; format: functional; method in brief: as §1
# 786-0 = experiment: Growth inhibition of human 786-0 cells; format: functional; method in brief: as §1
# ACHN = experiment: Growth inhibition of human ACHN cells; format: functional; method in brief: as §1
# RXF 393 = experiment: Growth inhibition of human RXF393 cells; format: functional; method in brief: as §3
# SN12C = experiment: Growth inhibition of human SN12C cells; format: functional; method in brief: as §3
# PC-3 = experiment: Growth inhibition of human PC3 cells; format: functional; method in brief: as §1
# MCF7 [17] = experiment: Growth inhibition of human MCF7 cells; format: functional; method in brief: as §1
# MCF7 [18] = experiment: Growth inhibition of human adriamycin-resistant MCF7 cells; format: functional; method in brief: as §3
# MDA-MB-231 = experiment: Growth inhibition of human MDA-MB-231/ATCC cells; format: functional; method in brief: as §1
# Hs-578T = experiment: Growth inhibition of human HS578T cells; format: functional; method in brief: as §1
# MDA-MB-435 = experiment: Growth inhibition of human MDA-MB-435 cells; format: functional; method in brief: as §1
# MDA-N = experiment: Growth inhibition of human MDA-N cells; format: functional; method in brief: as §1
# T47D = experiment: Growth inhibition of human T47D cells; format: functional; method in brief: as §3
# SF-268 = experiment: Growth inhibition of human SF268 cells; format: functional; method in brief: as §3
# SF-295 [19] = experiment: as §2; format: functional; method in brief: as §3; remark: listed apart in the source
# SF-539 = experiment: Growth inhibition of human SF539 cells; format: functional; method in brief: as §3
# [20] = read-out: ED50 (the source's name)
smiles,measurement,setting,value
CC1=C(N)C(=O)c2c(ccnc2C)C1=O [CRIBROSTATIN 1],Activity,Candida albicans,inactive
same,Activity,Cryptococcus neoformans,inactive
same,Activity,Micrococcus luteus [1],inactive
same,Activity,Staphylococcus aureus,inactive
same,Activity,Enterococcus faecalis,inactive
same,Activity,Bacillus subtilis [2],inactive
same,Activity,Streptococcus pneumoniae [3],inactive
same,Activity,[4],inactive
same,Activity,Escherichia coli,inactive
same,Activity,Enterobacter cloacae,inactive
same,MIC,Neisseria gonorrhoeae [5],0.39 µg/disc
C/C=C(/C)C(=O)OCc1nccc2c1C(=O)C(NC)=C(C)C2=O [CRIBROSTATIN 4],GI50,BXPC-3,0.29 µg/mL
same,GI50,OVCAR-3,0.18 µg/mL
same,GI50,SF-295 [6],0.36 µg/mL
same,GI50,NCI-H460 [7],0.22 µg/mL
same,GI50,KM-20L2,0.14 µg/mL
same,GI50,DU-145,0.3 µg/mL
same,GI50,P388,0.045 µg/mL
same,EC50,P388; [20],0.045 µg/mL
same,Activity,Candida albicans,inactive
same,Activity,Cryptococcus neoformans,inactive
same,MIC,Micrococcus luteus [8],50 µg/disc
same,Activity,Staphylococcus aureus,inactive
same,Activity,Enterococcus faecalis,inactive
same,Activity,Bacillus subtilis [2],inactive
same,Activity,Streptococcus pneumoniae [3],inactive
same,Activity,[4],inactive
same,Activity,Escherichia coli,inactive
same,MIC,Neisseria gonorrhoeae [5],6.25 µg/disc
C/C=C(/C)C(=O)OC[C@H]1C2=C(C=C3[C@H]4c5c(O)c(OC)c(C)c(O)c5C(=O)[C@@H](C(=O)N31)N4C)C(=O)C(C)=C(OC)C2=O [CRIBROSTATIN 5],GI50,BXPC-3,5.6 µg/mL
same,GI50,SK-N-SH,3.6 µg/mL
same,GI50,OVCAR-3,2.2 µg/mL
same,EC50,OVCAR-3; [20],2.2 µg/mL
same,GI50,SF-295 [6],> 10 µg/mL
same,GI50,SW-1736,> 10 µg/mL
same,GI50,NCI-H460 [7],> 10 µg/mL
same,GI50,KM-20L2,> 10 µg/mL
same,GI50,FaDu,0.26 µg/mL
same,GI50,DU-145,> 10 µg/mL
same,GI50,P388,24.6 µg/mL
same,Activity,Candida albicans,inactive
same,Activity,Cryptococcus neoformans,inactive
same,Activity,Micrococcus luteus [1],inactive
same,Activity,Staphylococcus aureus,inactive
same,Activity,Enterococcus faecalis,inactive
same,MIC,Bacillus subtilis [9],12.5 µg/disc
same,MIC,Streptococcus pneumoniae [10],6.25 µg/disc
same,MIC,Streptococcus pneumoniae [11],50 µg/disc
same,Activity,Streptococcus pneumoniae [12],inactive
same,MIC,[13],12.5 µg/disc
same,Activity,[4],inactive
same,Activity,Escherichia coli,inactive
same,Activity,Enterobacter cloacae,inactive
same,MIC,Neisseria gonorrhoeae [5],6.25 µg/disc
same,MIC,Neisseria gonorrhoeae [14],1.56 µg/disc
same,GI50,CCRF-CEM,1.7 µM
same,GI50,[15],5.37 µM
same,GI50,K562,4.37 µM
same,GI50,MOLT-4,1.91 µM
same,GI50,RPMI-8226,6.17 µM
same,GI50,SR,3.8 µM
same,GI50,A549,8.71 µM
same,GI50,HOP-62,7.59 µM
same,GI50,HOP-92,8.13 µM
same,GI50,NCI-H226,7.94 µM
same,GI50,NCI-H460 [16],7.59 µM
same,GI50,NCI-H522,4.17 µM
same,GI50,COLO 205,8.13 µM
same,GI50,KM12,9.12 µM
same,GI50,SW-620,6.92 µM
same,GI50,SNB-75,5.62 µM
same,GI50,U-251,6.46 µM
same,GI50,LOX IMVI,3.31 µM
same,GI50,Malme-3M,0.389 µM
same,GI50,SK-MEL-5,8.13 µM
same,GI50,UACC-62,9.77 µM
same,GI50,IGROV-1,8.51 µM
same,GI50,OVCAR-4,1.82 µM
same,GI50,OVCAR-8,4.27 µM
same,GI50,786-0,6.17 µM
same,GI50,ACHN,7.94 µM
same,GI50,RXF 393,5.25 µM
same,GI50,SN12C,7.08 µM
same,GI50,PC-3,9.12 µM
same,GI50,MCF7 [17],8.13 µM
same,GI50,MCF7 [18],6.76 µM
same,GI50,MDA-MB-231,2.69 µM
same,GI50,Hs-578T,8.71 µM
same,GI50,MDA-MB-435,1.82 µM
same,GI50,MDA-N,2.19 µM
same,GI50,T47D,2.09 µM
same,GI50,SF-268,9.55 µM
same,GI50,SF-295 [19],8.91 µM
same,GI50,SF-539,5.75 µM
